# Assay outcomes as filed in PubChem.
# Cardiac RTF inh: cardiac RTF calcium desensitization; inhibition, % at 7.15 µM; AID 493244; 340,000 compounds, 0.12% hits; P19429+P45379; IANBD-labeled cardiac RTF, Ca2+ fluorescence;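 active = inhibition above the mean inhibition of all tested compounds plus 3 SD, cut at about 17% in these data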;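 also: assay run at fixed EC70 calcium of 1.6 mM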
# Efflux pump mplx: blocks antifungal efflux pumps in multiplex yeast assay; S. cerevisiae Candida pump triplex, Nile Red efflux; inhibition, % at 10 µM; 330,000 compounds, 0.44% hits;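 active = plate passing quality check with inhibition over a set limit, or well fluorescence over plate mean plus 4 SD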;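 also: Nile Red retained in pooled yeast measured as flow cytometry median fluorescence; 0% = buffer negative control and 100% = Enniatin B positive control; higher means more Nile Red kept so more efflux inhibition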
# SUMO Mot1 rescue: SUMOylation pathway inhibition by Mot1-301 growth rescue. 320,000 compounds, 1% hits. growth rescue, % at 18.8 µM. AID 2716. S. cerevisiae Mot1-301 growth rescue, ATP luminescence, 38.5C; percent above DMSO median, 100 means doubled;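 active = every valid replicate shows activation above 250% relative to neutral control wells; inactive = the rest, any valid replicate at or below 250%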;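 also: OY570 slx delta 5 strain wells were the positive control but not used for scaling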
# cardiac RTF act: cardiac RTF calcium sensitization; 340,000 compounds, 0.24% hits; activation, % at 7.2 µM; AID 493008; IANBD-labeled TnC RTF fluorescence at EC20 calcium; 0% EC20 calcium, 100% full calcium; P19429+P45379;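 active = activation above the mean over all tested compounds plus 3 SD, cut at about 30% in these data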;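 also: rise in fluorescence read as greater calcium sensitivity of cardiac thin filaments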
# UCH37 inh: inhibitors of human deubiquitinating enzyme UCH37. AID 588478. purified proteasome/UCH37, Ub-AMC cleavage fluorescence. 330,000 compounds, 0.33% hits. inhibition, % (no concentration beside the values). Q9Y5K5;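 active = mean inhibition over replicate wells above about 20%, limit read from the data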;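 also: 0% = compound-free wells with enzyme and 100% = wells lacking proteasome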
# Target sequence (Q9Y5K5 whole entry, looked up): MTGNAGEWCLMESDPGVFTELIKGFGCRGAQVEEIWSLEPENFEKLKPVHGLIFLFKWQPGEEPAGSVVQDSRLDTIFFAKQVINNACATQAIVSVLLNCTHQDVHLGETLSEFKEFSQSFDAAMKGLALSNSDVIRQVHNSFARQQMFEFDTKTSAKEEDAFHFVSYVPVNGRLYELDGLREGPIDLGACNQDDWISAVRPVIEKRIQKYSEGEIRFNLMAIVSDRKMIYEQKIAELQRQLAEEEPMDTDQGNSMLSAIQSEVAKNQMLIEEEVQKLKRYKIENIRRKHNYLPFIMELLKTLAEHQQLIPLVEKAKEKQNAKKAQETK
#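 Material: human UCH37 enzyme supplied as purified proteasome complex. Measure: % inhibition of Ub-AMC cleavage fluorescence. Medium: pH 7.4 Tris-HCl (50 mM) with ovalbumin, ATP-MgCl2, DTT. Times: 30 min preincubation with enzyme, 25 min cleavage at room temperature. Detection: AMC fluorescence intensity at 355/460 nm.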
# ARNT TACC3 PPI: disruptors of human ARNT/TACC3 interaction; 390,000 compounds, 0.66% hits; AID 623870; AlphaScreen His-ARNT PAS-B/GST-TACC3 binding, luminescence; TACC3 fragment carries E629A point mutation; Q9Y6A5; inhibition, % at 9.99 µM;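 active = mean inhibition of replicates at least 50% and at least half of replicates each reaching 50%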;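 also: 0% = complete ARNT plus TACC3 wells and 100% = ARNT alone without TACC3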
# * hit, by the source's call; i = inactive; . = not tested or not shown; ! = not active in a repeat. Most compounds without a hit are left out; they make up all but 2.1% or so of the library.
SMILES,Cardiac RTF inh,Efflux pump mplx,SUMO Mot1 rescue,cardiac RTF act,UCH37 inh,ARNT TACC3 PPI
COc1cc2c(cc1OC)-c1c(OC)c(OC)cc3c1[C@H](C2)N(C)CC3,-12.5,-0.1,165.1,0.5,1.8,68.8*
CC1CN=C(NCc2ccccc2Cl)S1 (stereo not given),5.1,-0.1,-3.0,0.3,3.7,-12.8
C[C@]12CCC3C(CCC4=CC(=NOCC(=O)NC(CCC(=O)O)C(=O)O)CC[C@@]43C)C1CCC2O (stereo not given in full),.,.,.,.,3.9,.
COC(=O)c1ccccc1-n1c(C)nc2ccccc2c1=O,-5.8,0.0,33.2,-2.0,3.1,17.2
O=C(Cc1cccnc1)N1CCCCN2[C@H](C1)[C@@H](c1ccc(C#CC3(O)CCCC3)cc1)[C@@H]2CO,.,.,.,.,.,-9.9
CC(=NCC1CCCO1)c1c(O)n(-c2ccc(Cl)cc2)c(=O)[nH]c1=O (stereo not given),-2.1,-0.1,547.4*,-3.0,5.2,.
COC(=O)[C@H]1[C@H](CO)[C@H]2Cn3c(ccc(-c4ccccc4F)c3=O)[C@@H]1N2Cc1ccncc1,.,.,.,.,.,3.0
C[n+]1c2ccccc2nc2ccc(NCCO)cc21,2.1,1.8*,-20.1,-3.0,19.5,43.1
CC12CC[C@H]3[C@@H](CCC4(O)C[C@H](O)CCC34C=NNC(=O)c3ccccc3F)C1(O)CCC2C1=CC(=O)OC1 (stereo not given in full),.,.,.,.,1.4,.
CN1C(=O)/C(=C\c2ccc(N3CCCCC3)o2)C(=O)NC1=S,-40.7,0.1,252.3,55.1*,21.8*,-0.9
COc1ccc(-c2cc(-c3ccccc3)[n+](C)c(-c3ccccc3)c2)cc1,-2.2,0.0,1.2,-3.8,-20.1,-0.9
CN(C)c1ccc(/C=C2/C(=NO)C3CCN2CC3)cc1,.,.,.,.,8.8,.
C=C(C=O)C[C@@H]1C[C@H](O)C2OC3C[C@]4(C)OC5/C=C\CC6OC7C(CC=CCC6OC5CCCC4OC3CC2O1)OC1CC2OC3CC(=O)OC3C[C@@H](C)C[C@@]2(C)OC1C[C@@H]7C (stereo not given in full),.,49.7*,-12.0,.,1.4,.
O=C(N/N=C/c1c(O)n(-c2ccccc2)c(=S)[nH]c1=O)c1ccccc1,.,0.2,-25.4,.,2.4,63.6*
CN1CC[C@@]2(C)c3cc(O)ccc3N(C)[C@@H]12,5.4,.,.,0.0,.,47.0*!
C#C[C@]1(O)CC[C@H]2[C@@H]3CCC4=Cc5nc6nc7ccccc7n6cc5C[C@]4(C)[C@H]3CC[C@@]21C,-37.2,0.1,298.5,38.5*,-11.1,-6.9
CC(=Nc1ccc2c(c1)CCC2)c1c(O)n(C)c(=O)n(C)c1=O,-8.0,0.1,.,5.1,32.1*,-2.0
CNC(=O)ON=C(C)Cc1nnn(-c2cc(C)on2)n1,.,.,.,.,0.8,.
Cc1cccc(C#N)c1,3.7,0.2,239.6,-7.5,1.2,.
CCOC(=O)C(=NNc1ccccc1)N1CC1,.,.,.,.,10.3,.
O=C(N/N=C/c1c(O)n(C2CC2)c(=S)[nH]c1=O)c1ccccc1O,2.5,-0.2,-15.5,-4.8,-5.5,59.9*
CC(C)OC(=O)c1c(N)n(Cc2ccco2)c2nc3ccccc3nc12,-9.1,0.2,-13.6,4.8,i,43.9
COc1cccc(-c2sc3ccccc3c2-c2ccc(OCCN3CCOCC3)cc2)c1,-1.3,0.4,462.5*,-3.9,.,12.0
Cn1c(O)c(/C=N/NC(=O)c2ccncc2)c(=O)[nH]c1=S,.,-0.1,-22.5,.,-35.6,.
CCOc1ccc(-n2c(O)c(/C=C3\C=Nc4ccccc43)c(=O)[nH]c2=O)cc1,-9.9,0.3,296.9*,11.3,7.7,-1.1
SMILES,Cardiac RTF inh,Efflux pump mplx,SUMO Mot1 rescue,cardiac RTF act,UCH37 inh,ARNT TACC3 PPI
CCCCC(=O)N/N=C/c1c(O)n(Cc2ccc(F)cc2)c(=O)[nH]c1=O,-2.7,0.0,-2.6,1.0,5.3,68.7*
COc1cc2c(cc1O)CC1c3c(cc(O)c(OC)c3-2)CCN1C (stereo not given),0.5,-0.3,-2.0,2.0,-16.3,19.2
C#C[C@@]1(O)CCC2C3CCC4=CC(=NOCC(=O)NC(C(=O)NC(CC(C)C)C(=O)O)C(C)C)CC[C@]4(C)C3CC[C@@]21C (stereo not given in full),.,.,.,.,1.2,.
COCCOC(=O)c1c(N)n(Cc2ccco2)c2nc3ccccc3nc12,-35.5,0.4,-8.8,25.7,i,62.4*
ON=C1/C(=C\c2ccccc2)N2CCC1CC2,.,.,.,.,2.9,.
CN1CCN(c2ccc(/C=C3\C(=O)NC(=S)N(c4cccc(Br)c4)C3=O)o2)CC1,-79.5,0.1,0.1,96.6*,21.1*,-2.4
